Measurements: ChEMBL document CHEMBL4732216, “Design and Characterization of an Intracellular Covalent Ligand for CC Chemokine Receptor 2” (J Med Chem, 2021)
Active and inactive are the calls of the source. The calls are words filed in the database; no cut-off is given here.

Experiments:
[1] = biological target: T1, C-C chemokine receptor type 2 (Homo sapiens, UniProt P41597); test: Antagonist activity at human CCR2 expressed in HEK293 cells assessed as inhibition of beta-arrestin recruitment pre-incubated for 20 mins before CCL2 stimulation and followed by further incubation for 90 mins by NanoBiT CCR2 assay based
Target sequence in this assay (P41597 whole entry): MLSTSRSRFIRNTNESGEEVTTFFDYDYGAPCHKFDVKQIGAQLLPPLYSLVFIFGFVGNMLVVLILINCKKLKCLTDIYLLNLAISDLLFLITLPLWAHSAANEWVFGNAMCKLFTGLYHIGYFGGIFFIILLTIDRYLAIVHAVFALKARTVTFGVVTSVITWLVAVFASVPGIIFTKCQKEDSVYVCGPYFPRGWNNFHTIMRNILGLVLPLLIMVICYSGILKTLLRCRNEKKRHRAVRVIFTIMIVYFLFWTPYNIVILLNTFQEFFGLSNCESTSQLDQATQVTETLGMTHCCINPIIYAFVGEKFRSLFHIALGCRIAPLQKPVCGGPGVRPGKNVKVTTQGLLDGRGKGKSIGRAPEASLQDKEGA

[2] = biological target: T1, C-C chemokine receptor type 2; test: Displacement of [3H]-CCR2-RA from human CCR2b expressed in human U2OS cell membranes incubated for 2 hrs by scintillation counting method; conditions: for Activity: Cell membrane, filed as antagonist
In short: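 U2OS-CCR2 membranes (5–30 μg protein) in 50 mM Tris-HCl pH 7.4, 5 mM MgCl2, 0.1% CHAPS. Coincubation 2 h at 25 °C with competitor 0.01 nM–10 μM and ~6 nM [3H]-CCR2-RA. Nonspecific binding with 10 μM JNJ-27141491. GF/B filtration, scintillation counting, IC50 by sigmoidal fit, Ki by Cheng–Prusoff.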

[3] = Displacement of [3H]-CCR2-RA-[R] from human CCR2 C75S mutant expressed in CHO cell membranes incubated for 2 hrs by scintillation counting method; design: species or system Cell membrane
[4] = biological target: T2, C-C chemokine receptor type 1 (Homo sapiens, UniProt P32246); test: Antagonist activity at human CCR1 expressed in human U2OS cell membranes as inhibition of [35S]GTPgammaS binding pre-incubated for 30 mins before CCL3 stimulation and followed by further incubation for 90 mins by scintillation counting method; format: functional, Cell membrane
T2 sequence (P32246 whole entry): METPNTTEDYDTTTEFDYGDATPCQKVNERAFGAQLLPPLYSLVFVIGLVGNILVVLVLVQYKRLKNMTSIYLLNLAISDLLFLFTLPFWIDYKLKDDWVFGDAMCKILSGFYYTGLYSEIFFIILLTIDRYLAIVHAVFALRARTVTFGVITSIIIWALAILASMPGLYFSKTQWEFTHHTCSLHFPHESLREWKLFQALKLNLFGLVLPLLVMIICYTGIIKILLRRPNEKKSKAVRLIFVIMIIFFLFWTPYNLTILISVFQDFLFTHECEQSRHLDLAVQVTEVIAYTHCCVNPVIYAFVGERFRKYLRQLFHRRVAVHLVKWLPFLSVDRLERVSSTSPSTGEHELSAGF

CHO [5] = test: (§1) Displacement of [3H]-CCR2-RA-(R) from human CCR2 C70S mutant expressed in CHO cell membranes assessed as radio ligand binding recovery at 10 times IC50 incubated for 2 hrs followed by extensive washing and centrifugation cycles before addition of [3H]-CCR2-RA-[R] for 2 hrs by scintillation counting method; conditions: Cell membrane
[6] = biological target: T1, C-C chemokine receptor type 2; test: (§2) Displacement of [3H]-CCR2-RA-(R) from human CCR2b expressed in human U2OS cell membranes assessed as radio ligand binding recovery at 10 times IC50 incubated for 2 hrs after pre-treatment with iodoacetamide for 30 mins and followed by extensive washing and centrifugation cycles before addition of [3H]-CCR2-RA-[R] for 2 hrs by scintillation counting method; conditions: Cell membrane
Target sequence in this assay (P41597 whole entry, looked up): as the sequence (P41597 whole entry) above

[7] = Stability in pH 7.4 Tris-HCl containing 5 mM MgCl2 and 0.1% CHAPS assessed as intact compound level measured at room temperature; format: physicochemical; conditions: buffer, pH 7.4, 5000 µM
[8] = Displacement of [3H]-CCR2-RA-[R] from human CCR2 C232S mutant expressed in CHO cell membranes incubated for 2 hrs by scintillation counting method; design: species or system Cell membrane
[9] = biological target: T1, C-C chemokine receptor type 2; test: Displacement of [3H]-CCR2-RA-[R] from wild type human CCR2 expressed in CHO cell membranes incubated for 2 hrs by scintillation counting method; design: species or system Cell membrane
Target sequence in this assay (P41597 whole entry): as the sequence (P41597 whole entry) above

[10] = biological target: T1, C-C chemokine receptor type 2; test: Displacement of [3H]-CCR2-RA-(R) from human CCR2b expressed in human U2OS cell membranes pre-incubated for 4 hrs before radio ligand addition and measured after 20 mins by scintillation counting method; design: species or system Cell membrane
Target sequence in this assay (P41597 whole entry): as the sequence (P41597 whole entry) above

[11] = biological target: T1, C-C chemokine receptor type 2; test: as §1, with “from wild type” for “from”, “CCR2” for “CCR2 C70S mutant”; conditions: Cell membrane, filed as antagonist
Target sequence in this assay (P41597 whole entry, looked up): as the sequence (P41597 whole entry) above

[12] = biological target: T1, C-C chemokine receptor type 2; test: Ratio of IC50 for antagonist activity at human CCR2 expressed in HEK293 cells assessed as inhibition of beta-arrestin recruitment pre-incubated for 20 mins followed by drug wash out before CCL2 stimulation and followed by further incubation for 90 mins by NanoBiT CCR2 assay to IC50 for antagonist activity at human CCR2 expressed in HEK293 cells assessed as inhibition of beta-arrestin recruitment pre-incubated for 20 mins before CCL2 stimulation and followed by further incubation for 90 mins by NanoBiT CCR2 assay
Target sequence in this assay (P41597 whole entry, looked up): as the sequence (P41597 whole entry) above

[13] = biological target: T1, C-C chemokine receptor type 2; test: Displacement of [3H]-CCR2-RA-(R) from human CCR2b expressed in human U2OS cell membranes pre-incubated for 0 hrs before radio ligand addition and measured after 20 mins by scintillation counting method; design: species or system Cell membrane
Target sequence in this assay (P41597 whole entry): as the sequence (P41597 whole entry) above

CHO [14] = test: as §1, with “[…]” for “C70S”; conditions: Cell membrane
[15] = biological target: T1, C-C chemokine receptor type 2; test: Antagonist activity at human CCR2 expressed in human U2OS cell membranes as inhibition of [35S]GTPgammaS binding pre-incubated for 30 mins before CCL2 stimulation and followed by further incubation for 90 mins by scintillation counting method; format: functional, Cell membrane; conditions: for inhibition: Cell membrane, filed as antagonist
In short: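 Preincubation 30 min at 25 °C with increasing ligand plus EC80 CCL2 (20 nM). [35S]GTPγS 0.3 nM added for 90 min at 25 °C, then filtration and scintillation counting. Basal without ligand/chemokine; pIC50 by sigmoidal fit.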

[16] = Displacement of [3H]-CCR2-RA-[R] from human CCR2 C70S/C75S/C232S mutant expressed in CHO cell membranes incubated for 2 hrs by scintillation counting method; design: species or system Cell membrane
[17] = biological target: T1, C-C chemokine receptor type 2; test: Antagonist activity at human CCR2 expressed in HEK293 cells assessed as inhibition of beta-arrestin recruitment pre-incubated for 20 mins followed by drug wash out before CCL2 stimulation and followed by further incubation for 90 mins by NanoBiT CCR2 assay based
Target sequence in this assay (P41597 whole entry): as the sequence (P41597 whole entry) above

[18] = biological target: T1, C-C chemokine receptor type 2; test: Antagonist activity at human CCR2 expressed in human U2OS cell membranes as [35S]GTPgammaS binding level at 250 nM pre-incubated for 30 mins followed by drug wash out before CCL2 stimulation and followed by further incubation for 90 mins by scintillation counting method relative to control; format: functional; design: scale not given: the % may be the effect or the level left; conditions: Cell membrane, filed as antagonist
In short: (§3)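 U2OS-CCR2 membranes (40 μg) preincubated with or without single compound concentration (600 or 250 nM) in 50 mM Tris-HCl pH 7.4/5 mM MgCl2, then four centrifugation/wash cycles (unwashed: final spin only). Resuspended in buffer with NaCl, EDTA, BSA, saponin 0.5 mg/mL, GDP 10 μM and 20 nM CCL2. 30 min at 25 °C, then [35S]GTPγS 0.3 nM 90 min, filtration; expressed relative to CCL2 alone.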
Target sequence in this assay (P41597 whole entry, looked up): as the sequence (P41597 whole entry) above

[19] = GSH reactivity at 1 mM in presence of 80 uM reduced glutathione measured at 37 degC for over 4 hrs; format: physicochemical; conditions: 1000 µM
[20] = biological target: T1, C-C chemokine receptor type 2; test: as §2, with “hrs” for “hrs after pre-treatment with iodoacetamide for 30 mins and”; conditions: Cell membrane, filed as antagonist
Target sequence in this assay (P41597 whole entry, looked up): as the sequence (P41597 whole entry) above

CHO [21] = test: as §1, with “C75S” for “C70S”; conditions: Cell membrane
CHO [22] = test: as §1, with “C232S” for “C70S”; conditions: Cell membrane
[23] = biological target: T1, C-C chemokine receptor type 2; test: as §2, with “N-ethylmaleimide” for “iodoacetamide”; conditions: Cell membrane
Target sequence in this assay (P41597 whole entry, looked up): as the sequence (P41597 whole entry) above

[24] = biological target: T1, C-C chemokine receptor type 2; test: Antagonist activity at human CCR2 expressed in human U2OS cell membranes as [35S]GTPgammaS binding level at 250 nM pre-incubated for 30 mins before CCL2 stimulation and followed by further incubation for 90 mins by scintillation counting method relative to control; format: functional; design: scale not given: the % may be the effect or the level left; conditions: Cell membrane, filed as antagonist; in short: as §3
[25] = Displacement of [3H]-CCR2-RA-[R] from human CCR2 C70S mutant expressed in CHO cell membranes incubated for 2 hrs by scintillation counting method; design: species or system Cell membrane

In the case of `N#CSCCNC(=O)c1ccc(Oc2ccc(Cl)cc2NS(=O)(=O)c2ccc(Cl)c(C(F)(F)F)c2)cc1`, the IC50 [1] is reported as 4 nM, the Activity [2] is reported as “Dose-dependent effect” and the Ki ([2]; read-out: Ki) is reported as 4 nM. The IC50 [3] was 5 nM, the pIC50 [3] was 8.4 and the IC50 [4] was 5.01 µM. The Activity (CHO [5]; filed as antagonist) was “Active”, the Activity [6] was 93% and the Stabilty [7] was greater than 6 h. For the same molecule, the IC50 [8] was 1 nM, the pIC50 [8] was 8.8 and the IC50 ([9]; read-out: IC50) was 2 nM. It also gave an IC50 ([9]; read-out: pIC50 (converted)) of 1.58 nM, a Ki ([10]; read-out: Ki) of 0.7 nM and an Activity [11] of 9%. For the same molecule, the Ratio IC50 [12] was 2.5, the Ki ([13]; read-out: Ki) was 2.4 nM and the Ki ([13]; read-out: pKi (converted)) was 2 nM. The Activity (CHO [14]) was “inactive”, the IC50 [15] was 33 nM and the inhibition [15] was “Dose-dependent effect”. For the same molecule, the IC50 [16] was 16 nM, the pIC50 [16] was 7.8 and the IC50 [17] was 10 nM. For the same molecule, the Activity [18] was -24%, the Stabilty [19] was “Stable” and the Activity [20] was 27%. The Activity (CHO [21]; filed as antagonist) was 30%, the Activity (CHO [22]; filed as antagonist) was “Active” and the Activity [23] was “inactive”. It also gave an Activity [24] of -5% and a pIC50 [25] of 8.4.
In the case of `C=CC(=O)NCCNC(=O)c1ccc(Oc2ccc(Cl)cc2NS(=O)(=O)c2ccc(Cl)c(C(F)(F)F)c2)cc1`, the Activity [2] is reported as “Dose-dependent effect” and the Ki ([2]; read-out: Ki) is reported as 22 nM.
For `O=C(O)c1ccc(Oc2ccc(Cl)cc2NS(=O)(=O)c2ccc(Cl)c(Cl)c2)cc1`, the Activity [2] was “Dose-dependent effect”, the Activity (CHO [5]) was 100% and the Activity [6] was 104%. For the same molecule, the Stabilty [7] was greater than 6 h, the pIC50 [8] was 7.9 and the Ki ([10]; read-out: pKi (converted)) was 6.31 nM. For the same molecule, the Activity (CHO [14]) was “inactive”, the inhibition [15] was “Dose-dependent effect” and the Stabilty [19] was “Unstable”. For the same molecule, the Activity (CHO [21]) was 100%, the Activity (CHO [22]) was 100% and the Activity [23] was “inactive”.
In the case of `O=C(NCCNC(=O)c1ccc(S(=O)(=O)F)cc1)c1ccc(Oc2ccc(Cl)cc2NS(=O)(=O)c2ccc(Cl)c(C(F)(F)F)c2)cc1`, the Activity [2] is reported as “Dose-dependent effect”, the Ki ([2]; read-out: Ki) is reported as 89 nM and the Ki ([2]; read-out: pKi (converted)) is reported as 63.1 nM.
With `O=C(NCCN=C=S)c1ccc(Oc2ccc(Cl)cc2NS(=O)(=O)c2ccc(Cl)c(C(F)(F)F)c2)cc1` the Activity [2] was “Dose-dependent effect” and the Ki ([2]; read-out: Ki) was 31 nM.
